Tests used:
PC-3 = assay: Cytotoxicity against human PC3 cells; format: cell-based
HeLa = assay: Cytotoxicity against human HeLa cells; format: cell-based
Micrococcus luteus = assay: Antimicrobial activity against Micrococcus luteus ATCC 10240 after 24 hrs by Kirby-Bauer agar diffusion assay; format: functional
Procedure, shortened: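 Modified Kirby-Bauer well diffusion. Overnight LB cultures (18–24 h) were standardized in 0.9% saline to 0.5 McFarland and mixed into melted MHII agar at 47–50 °C, giving ~5×10³ CFU/mL. 9 mm wells received 50 µL of 2.0 mM compound in 10:1 MeOH:DMSO. Plates were incubated 24 h at 37 °C, then growth-inhibition zone diameter was measured (mm) by caliper.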

MCF7 = assay: Cytotoxicity against human MCF7 cells; format: cell-based

SMILES | Activity (PC-3) | Activity (HeLa) | diameter of the inhibition zone (DIZ) (Micrococcus luteus) | Activity (MCF7)
Cc1cc(N=O)no1 | Non-toxic | Non-toxic | <=14 mm | Non-toxic
C=C(C)C(C)(C)N(O)c1cc(C)on1 | Non-toxic | Non-toxic | >14 mm | Non-toxic
COC1C=C[C@@H](N(O)c2cc(C)on2)C1 (mixture of isomers) | Non-toxic | Non-toxic | >14 mm | Non-toxic
CCCN(OCc1ccc(OC)cc1)c1ccccn1 | Non-toxic | Non-toxic | <=14 mm | Non-toxic
CC(C)O[C@@H]1C=C[C@@H](N(O)c2ccc(Br)cn2)CC1 (relative stereo) | Non-toxic | Non-toxic | >14 mm | Non-toxic
CCCCCCN(OCc1ccc(OC)cc1)c1ccccn1 | Non-toxic | Non-toxic | <=14 mm | Non-toxic
C=CCO[C@@H]1C=C[C@@H](N(O)c2ccc(Br)cn2)CC1 (racemic) | Non-toxic | Non-toxic | >14 mm | Non-toxic
COc1ccc(CON(Cc2ccc(C(F)(F)F)cc2)c2ccccn2)cc1 | Non-toxic | Non-toxic | <=14 mm | Non-toxic
C=C(CCC=C(C)C)C(CO)N(O)c1ccc(Br)cn1 (racemic) | Non-toxic | Non-toxic | >14 mm | Non-toxic
Brc1ccc(N2OC3C=CC2C3)nc1 (racemic) | Non-toxic | Non-toxic | <=14 mm | Non-toxic
O=Nc1ccccn1 | Non-toxic | Non-toxic | <=14 mm | Non-toxic
Cc1cccc(N2OC3C=CC2CC3)n1 (racemic) | Non-toxic | Non-toxic | <=14 mm | Non-toxic
Cc1cccc(N(O)[C@@H]2C=C[C@@H](OC(C)(C)C)C2)n1 (relative stereo) | Non-toxic | Non-toxic | >14 mm | Non-toxic
COc1ccc(CON(Cc2ccc(OC(F)(F)F)cc2)c2ccccn2)cc1 | Non-toxic | Non-toxic | <=14 mm | Non-toxic
O=C(Cc1ccccc1)N1OC2C=CC1CC2 (racemic) | Non-toxic | Non-toxic | <=14 mm | Non-toxic
COC1C=C[C@@H](N(O)c2cccc(C)n2)C1 (mixture of isomers) | Non-toxic | Non-toxic | >14 mm | Non-toxic
O=Nc1ccc(I)cn1 | Non-toxic | Non-toxic | <=14 mm | Non-toxic
CC(C)(C)OC1C=C[C@@H](N(O)c2ccc(Cl)cn2)C1 (mixture of isomers) | Non-toxic | Non-toxic | >14 mm | Non-toxic
O=C(Cc1ccccc1)NO [PHENYLACETOHYDROXAMIC ACID] | Non-toxic | Non-toxic | <=14 mm | Non-toxic
CC(C)(C)OC(=O)NO | Non-toxic | Non-toxic | <=14 mm | Non-toxic

From ChEMBL document CHEMBL1914331, “N-O chemistry for antibiotics: discovery of N-alkyl-N-(pyridin-2-yl)hydroxylamine scaffolds as selective antibacterial agents using nitroso Diels-Alder and ene chemistry” (J Med Chem, 2011)
